In PubChem BioAssay AID624338 (The Scripps Research Institute Molecular Screening Center, 2012):
Active and inactive are the calls of the source.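 How the source made its calls: active means inhibition of a cysteine-free insulin-degrading enzyme mutant that persists after dilution, so judged irreversible; inactive means inhibition weakens or vanishes on dilution, so reversible.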

target: Insulin-degrading enzyme (Homo sapiens) (UniProt P14735); assay: reversibility of cysteine-free IDE inhibition, late-stage follow-up, mechanism study for IDE inhibitor project, biochemical, cysteine-free mutant, FRET1 substrate, round 2 (AID 624338); details: recombinant CF-IDE, FRET1 substrate fluorescence, reversibility by dilution
Sequence (P14735 whole entry, looked up): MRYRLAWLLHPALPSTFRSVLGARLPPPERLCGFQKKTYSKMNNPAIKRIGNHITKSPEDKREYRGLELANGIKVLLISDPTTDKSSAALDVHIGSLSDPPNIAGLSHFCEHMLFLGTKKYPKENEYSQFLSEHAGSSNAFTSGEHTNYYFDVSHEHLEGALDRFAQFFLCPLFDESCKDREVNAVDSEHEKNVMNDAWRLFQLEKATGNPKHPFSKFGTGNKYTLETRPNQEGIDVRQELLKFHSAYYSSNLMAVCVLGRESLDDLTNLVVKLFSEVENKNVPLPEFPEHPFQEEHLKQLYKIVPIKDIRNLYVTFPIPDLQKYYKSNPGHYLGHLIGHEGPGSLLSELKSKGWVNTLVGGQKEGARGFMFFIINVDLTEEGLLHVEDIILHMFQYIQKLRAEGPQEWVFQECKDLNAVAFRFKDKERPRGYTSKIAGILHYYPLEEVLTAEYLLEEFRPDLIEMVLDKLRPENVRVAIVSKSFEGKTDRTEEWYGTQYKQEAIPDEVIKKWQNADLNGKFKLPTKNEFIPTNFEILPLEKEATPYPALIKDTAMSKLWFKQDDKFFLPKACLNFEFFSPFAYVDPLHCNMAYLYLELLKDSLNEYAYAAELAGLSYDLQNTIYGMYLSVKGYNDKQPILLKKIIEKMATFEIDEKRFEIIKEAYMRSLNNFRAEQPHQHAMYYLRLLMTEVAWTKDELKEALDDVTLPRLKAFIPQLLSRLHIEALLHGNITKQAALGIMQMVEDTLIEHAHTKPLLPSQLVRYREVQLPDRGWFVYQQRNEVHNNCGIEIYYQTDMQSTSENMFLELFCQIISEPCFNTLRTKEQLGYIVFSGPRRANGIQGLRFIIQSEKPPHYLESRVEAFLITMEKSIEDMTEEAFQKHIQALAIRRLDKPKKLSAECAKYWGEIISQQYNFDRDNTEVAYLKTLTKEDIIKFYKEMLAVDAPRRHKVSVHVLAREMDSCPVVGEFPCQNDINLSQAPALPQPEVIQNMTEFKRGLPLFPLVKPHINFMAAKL
How it was run: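 material = CF-IDE enzyme | amount = 1 nM enzyme | compound dosing = 10-point semilog dilution series, nominal top dose 100 µM | repeats = triplicate | times = room temperature reaction | control set = DMSO high, no-enzyme low | medium = reaction buffer at pH 7.4 | reagent = FRET1 peptide substrate at 1 µM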

outcome, inactive:
COc1cccc(C(=O)N2CCN(C(=O)C3COc4ccccc4O3)CC2)c1 (stereo not given)
COc1ccc(C(=O)N2CCN(C(=O)COc3ccc(C)cc3)CC2)cc1OC
c1coc(Cn2c(SCc3nc4ccccc4[nH]3)nnc2-c2ccco2)c1
O=C(c1ccc(Oc2ccccc2)cc1)N1CCN(C(=O)C2COc3ccccc3O2)CC1 (stereo not given)
c1ccc(-c2nnc(SCc3nc4ccccc4[nH]3)n2Cc2ccco2)cc1
CCOc1ccc(C(=O)N2CCN(C(=O)C3COc4ccccc4O3)CC2)cc1 (stereo not given)
Cc1ccc(COCc2nnc(SCc3nc4ccccc4[nH]3)n2Cc2ccco2)cc1
c1coc(Cn2c(SCc3nc4ccccc4[nH]3)nnc2-c2cnccn2)c1
O=C(c1ccc(Oc2ccc(F)cc2)cc1)N1CCN(C(=O)C2COc3ccccc3O2)CC1 (stereo not given)
O=C(c1ccc(OCC2CCCO2)cc1)N1CCN(C(=O)C2COc3ccccc3O2)CC1 (stereo not given)
COc1ccc(C(=O)N2CCN(C(=O)COc3ccc(Cl)cc3)CC2)cc1OC
COc1ccc(C(=O)N2CCN(C(=O)C3COc4ccccc4O3)CC2)cc1 (stereo not given)
COc1ccc(C(=O)N2CCN(C(=O)CCc3c[nH]c4ccccc34)CC2)cc1OC
c1coc(Cn2c(SCc3nc4ccccc4[nH]3)nnc2-c2cccs2)c1
COc1ccc(OCC(=O)N2CCN(C(=O)c3ccc(OC)c(OC)c3)CC2)cc1
Cc1nc(COc2ccc(C(=O)N3CCN(C(=O)C4COc5ccccc5O4)CC3)cc2)cs1 (stereo not given)
c1ccc(-c2nnc(SCc3nc4ccccc4[nH]3)n2Cc2ccco2)nc1
COc1ccc(C(=O)N2CCN(C(=O)C3CC(=O)N(c4ccccc4)C3)CC2)cc1OC (stereo not given)
O=C(c1ccc2nc(C(F)(F)F)[nH]c2c1)N1CCN(C(=O)C2COc3ccccc3O2)CC1 (stereo not given)
COc1ccc(C(=O)N2CCN(C(=O)COc3ccccc3)CC2)cc1OC
Clc1ccc(COCc2nnc(SCc3nc4ccccc4[nH]3)n2Cc2ccco2)cc1
COc1cc(C(=O)N2CCN(C(=O)C3COc4ccccc4O3)CC2)cc(Cl)c1OC (stereo not given)
COc1ccc(C(=O)N2CCN(C(=O)C(c3ccccc3)c3ccccc3)CC2)cc1OC
Cc1ccc(-c2nnc(SCc3nc4ccccc4[nH]3)n2Cc2ccco2)cc1
CC(=O)Nc1ccccc1C(=O)N1CCN(C(=O)C2COc3ccccc3O2)CC1 (stereo not given)
